Laboratory results from paper PMC7947324 (Pharmacology Research & Perspectives, 2021).
“Also recorded” adds a separate entry of the source.

How the values were obtained:
INS‐1 (832/3) cells [1] = assay: Relative gene expression by qPCR in INS‐1; assay type: cell-based, rat; details: for Ptges expression vs. control: 2^ΔΔCt method, AA enrichment alone or 10 ng/ml IL‐1β
INS‐1 (832/3) cells [2] = assay: Membrane phospholipid AA and EPA composition of INS‐1; assay type: cell-based, rat; details: 100 μM AA‐enriched medium, 48 h
INS‐1 (832/3) cells [3] = assay: INS‐1; assay type: cell-based, rat; details: for effect of antagonist on the PGE2 dose–response (GSIS): 10 µM antagonist, PGE2 1 pM to 50 μM; for effect of antagonist on the sulprostone dose–response (GSIS): sulprostone 1 pM to 50 μM; for reduction of GSIS at high concentration compared with PGE2: 50–100 µM; for concentration from which the agonist reduces GSIS / effect of agonist on GSIS (dose–response): agonist alone; for effect of agonist on GSIS (dose–response): 1 pM to 50 or 100 μM, 16.7 mM glucose
How it was run: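 INS‐1 (832/3) cells (passage 35 or below) plated and cultured 72 h before GSIS. Agonists tested from 1 pM to 10, 50 or 100 µM, with or without 20 µM EP3 antagonist or 10 µM other EP antagonists. Insulin measured by in‐house ELISA and expressed relative to 16.7 mM glucose. N = 3–5 independent experiments, mean ± SEM, two‐way ANOVA with Holm–Sidak.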

rat EP1 receptor = details: cited from earlier work
rat EP3 receptor = details: cited from earlier work
mouse DP2 receptor [4] = details: ref Table 3; cited from earlier work
mouse DP2 receptor [5] = assay: Published agonism at mouse DP2 receptor; assay type: biochemical; details: from published pKi values of Table 3
INS‐1 (832/3) cells [6] = details: cited from earlier work
INS‐1 (832/3) cells [7] = assay: PGE2 production; assay type: cell-based, rat; details: BSA or AA cultured cells, 10 ng/mL IL‐1β or vehicle
INS‐1 (832/3) cells [8] = assay: Total insulin content of INS‐1; assay type: cell-based, rat; details: 10 ng/ml, regardless of fatty acid treatment
How it was run: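 Cells at 70% confluence were cultured 48 h in medium with 1% fatty acid‐free BSA, with or without 100 μM AA, then 24 h with vehicle or 10 ng/ml IL‐1β. Assay groups were 1.7 mM glucose, 16.7 mM glucose, 16.7 mM + 10 nM agonist, and 16.7 mM + 20 µM EP3 antagonist. Secreted insulin was given as percent of content; content and secretion by in‐house ELISA. N = 3–4, mean ± SEM, two‐way ANOVA with Holm–Sidak.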

With `CCCCC/C=C\C/C=C\C/C=C\C/C=C\CCCC(=O)O` [AA, arachidonic acid] the “Ptges expression vs. control” value (INS‐1 (832/3) cells [1]) was ~ 3.5 fold, the “AA abundance in membrane phospholipids vs controls” value (INS‐1 (832/3) cells [2]) was 4 fold and the “AA:EPA ratio vs controls” value (INS‐1 (832/3) cells [2]) was 25 fold.
With `O=C(O)CC/C=C\CC[C@H]1[C@H](N2CCOCC2)C(=O)C[C@H]1OCc1ccc(-c2ccccc2)cc1` [AH2384B] the “effect of antagonist on the PGE2 dose–response (GSIS)” value (INS‐1 (832/3) cells [3]) was “excluded from mediating the effect of PGE2 on GSIS” and the “effect of antagonist on the sulprostone dose–response (GSIS)” value (INS‐1 (832/3) cells [3]; 10 μM antagonist) was “neither SC51089, AH2384B, SC19220, nor L161,982 affecting the sulprostone dose–response”.
With `CCC#CC[C@H](C)[C@H](O)C#C[C@@H]1[C@H]2C/C(=C/COCC(=O)O)C[C@H]2C[C@H]1O` [Cicaprost, cicaprost] the “reduction of GSIS at high concentration compared with PGE2” value (“reduction of GSIS at high concentration” for short) (INS‐1 (832/3) cells [3]) was “nearly reaching the maximal potency of PGE2” and the “concentration from which the agonist reduces GSIS” value (INS‐1 (832/3) cells [3]) was 1 µM.
For `CC#CCC(C)[C@H](O)/C=C/[C@@H]1[C@H]2C/C(=C/CCCC(=O)O)C[C@H]2C[C@H]1O` (stereo partly drawn) [Iloprost, iloprost], the “effect of agonist on GSIS (dose–response)” value (from here on “effect of agonist on GSIS”) (INS‐1 (832/3) cells [3]) is listed as “dose‐dependently reduces GSIS; also recorded: significantly reduce INS‐1 cell GSIS”, the “agonist type at rat EP1 receptor” value (rat EP1 receptor) is listed as “only a partial agonist” and the “agonist type at rat EP3 receptor” value (rat EP3 receptor) is listed as “full agonist”.
For `COc1ccc2c(c1)c(CC(=O)O)c(C)n2C(=O)c1ccc(Cl)cc1` [Indomethacin, indomethacin], the “effect of agonist on GSIS” value (INS‐1 (832/3) cells [3]) was “no significant effect” and the “effect of agonist on GSIS” value (INS‐1 (832/3) cells [3]; listed as indomethacin) was “no effect on GSIS”.
For `CCCCc1nn(-c2ccccc2C(F)(F)F)c(=O)n1Cc1ccc(-c2ccccc2S(=O)(=O)NC(=O)c2sccc2C)cc1` [L161,982], the “effect of antagonist on the PGE2 dose–response (GSIS)” value (INS‐1 (832/3) cells [3]) was “excluded from mediating the effect of PGE2 on GSIS” and the “effect of antagonist on the sulprostone dose–response (GSIS)” value (INS‐1 (832/3) cells [3]; 10 μM antagonist) was “neither SC51089, AH2384B, SC19220, nor L161,982 affecting the sulprostone dose–response”.
For `COc1ccc(Br)cc1S(=O)(=O)NC(=O)/C=C/c1ccccc1Cc1ccc2ccccc2c1` [L798,106], the “effect of antagonist on GSIS reduced by PGD2, PGF2α, cicaprost or U‐46619” value (INS‐1 (832/3) cells [3]; 20 μM L798,106) was “fully restores INS‐1 (832/3) GSIS”, the “increase in GSIS vs. 16.7 mM glucose alone” value (INS‐1 (832/3) cells [3]; 20 µM, AA enrichment and 10 ng/ml IL‐1β pretreatment) was ~ 30% and the “effect of antagonist alone on GSIS” value (INS‐1 (832/3) cells [3]; 20 µM, no IL‐1β treatment, control and AA‐enriched cells) was “no potentiating effect; also recorded: unaffected”. The “increase of the IC50 for PGE2 (reduction of GSIS) by antagonist” value (INS‐1 (832/3) cells [3]; PGE2 1 pM to 10 μM with and without 20 μM L798,106) was “over 100 fold”.
In the case of `CCCCC[C@H](O)/C=C/[C@H]1C(=O)C[C@H](O)[C@@H]1C/C=C\CCCC(=O)O` [PGD2], the “reduction of GSIS at high concentration” value (INS‐1 (832/3) cells [3]) is reported as “nearly reaching the maximal potency of PGE2” and the “concentration from which the agonist reduces GSIS” value (INS‐1 (832/3) cells [3]) is reported as 1 µM.
For `CCCCC[C@H](O)/C=C/[C@H]1[C@H](O)CC(=O)[C@@H]1C/C=C\CCCC(=O)O` [PGE2], the “agonist type at mouse DP2 receptor” value (mouse DP2 receptor [4]) is given as “full agonist”, the “reduced potency at DP2 as compared to EP3” value (mouse DP2 receptor [5]) is given as ~ 3000 fold and the “potentiation of GSIS” value (INS‐1 (832/3) cells [3]; 10 nM, AA‐enriched cells pretreated with IL‐1β) is given as “approximately twofold”. The “effect on GSIS” value (INS‐1 (832/3) cells [3]; 10 nM, IL‐1β‐treated control (BSA) cells) was “no further inhibitory effect”, the “effect on GSIS” value (INS‐1 (832/3) cells [3]; 10 nM, cells without IL‐1β, with or without AA enrichment) was “blunts INS‐1 (832/3) GSIS regardless of AA enrichment” and the “effect of agonist on GSIS” value (INS‐1 (832/3) cells [3]) was “reduces INS‐1 (832/3) GSIS in a dose‐dependent manner; also recorded: significantly reduce INS‐1 cell GSIS”. The “maximal reduction in GSIS” value (INS‐1 (832/3) cells [3]; maximal potency) was ~ 60%.
For `CC/C=C\C[C@H](O)/C=C/[C@H]1[C@H](O)CC(=O)[C@@H]1C/C=C\CCCC(=O)O` [PGE3], the “effect on INS‐1 cell GSIS” value (INS‐1 (832/3) cells [6]) is given as “significantly reduce INS‐1 cell GSIS”.
For `CCCCC[C@H](O)/C=C/[C@H]1[C@H](O)CC(=O)[C@@H]1CCCCCCC(=O)O` [PGE 1], the “effect on INS‐1 cell GSIS” value (INS‐1 (832/3) cells [6]) is given as “significantly reduce INS‐1 cell GSIS”.
With `CCCCC[C@H](O)/C=C/[C@@H]1[C@@H](C/C=C\CCCC(=O)O)[C@@H](O)C[C@H]1O` [PGF2α] the “reduction of GSIS at high concentration” value (INS‐1 (832/3) cells [3]) was “nearly reaching the maximal potency of PGE2” and the “concentration from which the agonist reduces GSIS” value (INS‐1 (832/3) cells [3]) was 1 µM.
In the case of `CC(=O)NNC(=O)N1Cc2ccccc2Oc2ccc(Cl)cc21` [SC19220], the “effect of antagonist on the PGE2 dose–response (GSIS)” value (INS‐1 (832/3) cells [3]) is reported as “neither of two EP1 antagonists, SC19220 or SC51089, affect the PGE2 dose–response” and the “effect of antagonist on the sulprostone dose–response (GSIS)” value (INS‐1 (832/3) cells [3]; 10 μM antagonist) is reported as “neither SC51089, AH2384B, SC19220, nor L161,982 affecting the sulprostone dose–response”.
With `CS(=O)(=O)NC(=O)CCC/C=C\C[C@H]1C(=O)C[C@@H](O)[C@@H]1/C=C/[C@@H](O)COc1ccccc1` [Sulprostone, sulprostone] the “effect of agonist on GSIS” value (INS‐1 (832/3) cells [3]) was “nearly identical results as with PGE2; also recorded: significantly reduce INS‐1 cell GSIS”.
For “IL‐1β: Interleukin‐1β, cytokine used at 10 ng/ml to mimic the diabetic state and induce PGE2 production”, the “substrate‐dependent PGE2 production” value (INS‐1 (832/3) cells [7]) was “only induced with IL‐1β treatment”, the “reduction of insulin content” value (INS‐1 (832/3) cells [8]) was ~50% and the Ptger1 expression (INS‐1 (832/3) cells [1]; 10 ng/ml IL‐1β) was “unaffected”. The Ptger3 expression upregulation (INS‐1 (832/3) cells [1]; 10 ng/ml IL‐1β) was ~ 6 fold, the Ptger4 expression upregulation (INS‐1 (832/3) cells [1]; 10 ng/ml IL‐1β) was ~ 10 fold and the Ptges2 expression induction (INS‐1 (832/3) cells [1]; 10 ng/ml IL‐1β) was ~ 2 fold. The Ptges3 expression induction (INS‐1 (832/3) cells [1]; 10 ng/ml IL‐1β) was ~ 2.5 fold, the Ptgs1 expression induction (INS‐1 (832/3) cells [1]; 10 ng/ml IL‐1β) was 2–4 fold and the Ptgs2 expression induction (INS‐1 (832/3) cells [1]; 10 ng/ml IL‐1β) was ~ 10 fold. For the same compound, the “Ptges expression vs. control” value (INS‐1 (832/3) cells [1]) was ~ 100 fold.
In the case of PF‐04418948, the “effect of antagonist on the PGE2 dose–response (GSIS)” value (INS‐1 (832/3) cells [3]) is reported as “no effect”.
For SC51089, the “effect of antagonist on the PGE2 dose–response (GSIS)” value (INS‐1 (832/3) cells [3]) was “neither of two EP1 antagonists, SC19220 or SC51089, affect the PGE2 dose–response”, the “effect of antagonist on the iloprost dose–response curve (GSIS)” value (INS‐1 (832/3) cells [3]; 10 μM antagonist, iloprost 1 pM to 100 μM) was “no effect” and the “effect of antagonist on the sulprostone dose–response (GSIS)” value (INS‐1 (832/3) cells [3]; 10 μM antagonist) was “neither SC51089, AH2384B, SC19220, nor L161,982 affecting the sulprostone dose–response”.
